Measured values from article PMC3201811 (Journal of inorganic biochemistry, 2011).

What was measured:
[1] = tested on: Jurkat-CN cells; test: PS exposure; format: cell-based, human; conditions: 24 h
How it was run: (§1)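 Jurkat cells with Bak knocked down by RNA interference, and empty-vector controls (CN), were exposed to test compound for 24 h; cisplatin at 25 μM served as reference. Samples were diluted to 1 ml and read by flow cytometry.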

[2] = tested on: Jurkat-shBak cells; test: PS exposure; format: cell-based, human; conditions: 24 h
How it was run: as §1

[3] = tested on: Jurkat cells; test: Cytotoxicity, cell death by annexinV-PE labeling and flow cytometry, 24 h; format: cell-based, human
How it was run: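 Jurkat (clone E6.1) in RPMI 1640 with 5% FCS, L-glutamine and penicillin/streptomycin, seeded at 3×10⁵ cells/ml. Cells were exposed to a range of test compound concentrations for 24 h. Fluorescent cells were counted by flow cytometry. Values are mean ± SD of three independent experiments.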

[4] = tested on: PBMC from healthy donors; test: Cytotoxicity, cell death by annexinV-PE labeling and flow cytometry, 24 h; format: cell-based, human; conditions: 25 μM
How it was run: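 PBMC came from healthy donors, were freshly isolated by Ficoll-Paque density centrifugation and kept in complete RPMI 1640 medium. They were exposed to a range of test compound concentrations for 24 h. Positive cells were quantified by flow cytometry. Values are mean ± SD of three independent experiments.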

[5] = tested on: Jurkat-CN cells; test: Necrotic versus apoptotic cell death, Trypan blue staining and morphology; format: cell-based, human; conditions: control Jurkat cells, 24 h
How it was run: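 Jurkat-CN (empty-vector) and Jurkat-shBak cells were treated with test compound or cisplatin for 24 h, then stained with Trypan blue. Stained cells were scored as necrotic. Unstained cells showing blebbing and/or chromatin condensation were scored as apoptotic. Values are mean ± SD of three independent experiments.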

[6] = tested on: Jurkat-shBak cells; test: Necrotic versus apoptotic cell death, Trypan blue staining and morphology; format: cell-based, human; conditions: 24 h
[7] = tested on: Jurkat cells; test: Protection by antioxidants; format: cell-based, human; conditions: 24 h, superoxide scavenger MnTBAP
How it was run: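 Jurkat cells were cultured for 24 h with test compound alone or together with MnTBAP (superoxide anion scavenger), glutathione or N-acetylcysteine. Collapse of mitochondrial transmembrane potential was measured at the end by flow cytometry. Values are mean ± SD of 4 independent experiments.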

[8] = tested on: Jurkat cells; test: Growing potential after removal of compounds and NAC, Trypan blue counting; format: cell-based, human; conditions: 24h treatment with compound alone, viable cells 24 h and 48 h after removal
How it was run: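 Jurkat cells were treated with test compound, with or without NAC, for 24 h. They were then washed and transferred to fresh medium. Total cell number and viability were measured 24 and 48 h after removal of compound and NAC, by Trypan blue staining and counting in a Neubauer haemocytometer. Values are mean ± SD of three independent experiments.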

[9] = cited from earlier work

Compound	death of cells ([1]; 25 μM, Jurkat control (CN) cells)	sensitivity of Jurkat-shBak cells, in words [2]	IC50 [3] [µM]	killing of cells ([3]; 25 μM) [%]	dead cells [4] [%]	cells bound annexin V-PE ([1]; 10 μM, control Jurkat cells)	type of cell death (necrosis versus apoptosis) [5]	type of cell death (necrosis versus apoptosis) [6]	protection from toxicity by MnTBAP [7]	growing potential after transfer to fresh medium [8]	time stable in solution [9] [h]
N.N.[Cl][Pt][Cl] [cisplatin, reference compound]	around 60%	completely resistant									
[Au{κ^2-C,N-C6H4(PPh2=N(C6H5)-2}(P{Cp(m-C6H4-SO3Na)2} 3)Cl]PF6 [compound 3]		almost completely resistant	16.1	96	33.5	around 50%	necrosis and apoptosis at similar levels	both apoptotic and necrotic cell death were prevented	almost completely protected	A fraction of cells	≤ 24
